The values that follow come from ChEMBL document CHEMBL1138152, “Design and synthesis of novel hydrazide-linked bifunctional peptides as delta/mu opioid receptor agonists and CCK-1/CCK-2 receptor antagonists” (J Med Chem, 2006).

Test [1] addresses Delta-type opioid receptor (Homo sapiens, UniProt P41143). The experiment in a line: Inhibition of [35S]GTP-gamma-S binding to human delta opioid receptor expressed in CHO cells. The format is functional, cell-based. The gist of the method:
(§1)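 CHO-expressed receptor membranes (10 µg) in 50 mM HEPES pH 7.4 with EDTA, 5 mM MgCl2, 30 µM GDP, DTT, 100 mM NaCl, PMSF, BSA and 0.1 nM [35S]GTPγS. Test drug at various concentrations, duplicate or triplicate, 90 min at 30 °C. Nonspecific binding with 10 µM GTPγS.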
In general terms: GTPγS resists hydrolysis and so accumulates on activated G proteins.

Test [2] has as its target Mu-type opioid receptor (Rattus norvegicus) (UniProt P33535). The experiment in a line: Inhibition of [35S]GTP-gamma-S binding to rat mu opioid receptor expressed in CHO cells. Type of test: functional, cell-based. The method in brief:
as §1

In test [3] the target is T1, Cholecystokinin receptor (Homo sapiens) (UniProt P32239+P32238). The test can be described thus: Agonist activity at CCK receptor of guinea pig ileum at 1 uM. Type of test: functional, tissue-based. The following applies: Cavia porcellus, target entry is the homologue from another species. The gist of the method:
(§2)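 Guinea pig ileum LMMP strips (male Hartley), 20-mL baths, 1 g tension, oxygenated Krebs bicarbonate buffer, 37 °C. Tissue first challenged with 67 mM KCl to set maximal contraction. Test compound added to the bath; agonist activity taken as contraction height as a percentage of the maximal KCl contraction (A50).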

The target in test [4] is T1, Cholecystokinin receptor (Homo sapiens). The experiment in a line: Antagonist activity at CCK receptor by inhibition of CCK8-induced muscle contraction in unstimulated GPI/LMMP. Type of test: functional. The settings on record: Cavia porcellus; target entry is the homologue from another species. The method in brief: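 Male Hartley guinea pig ileum LMMP strips, 1 g tension, oxygenated Krebs bicarbonate buffer, 37 °C; 67 mM KCl sets maximal contractility. Initial noncumulative CCK-8 dose-response curve built. Test compound added without electrical stimulation; 3 min later the CCK-8 curve was rebuilt at an antagonist dose giving about a 3-fold rightward shift. Ke is the antagonist concentration halving CCK-8 activity.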

Test [5] can be described thus: Selectivity for human delta opioid receptor over rat mu opioid receptor.
The target in test [6] is Delta-type opioid receptor (Mus musculus, UniProt P32300). The test can be described thus: Agonist activity at delta opioid receptor by inhibition of muscle contraction in electrically stimulated isolated mouse vas deferens. Type of test: functional, tissue-based. The gist of the method:
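Male ICR mouse vasa deferentia in 20-mL baths, 0.5 g tension, oxygenated Mg-free Krebs at 37 °C; field stimulation 0.1 Hz, 2.0 ms single pulses, supramaximal voltage. Tissue integrity checked with DPDPE (10 nM). Compound added cumulatively until maximal inhibition. Inhibition taken as mean contraction height for 1 min before dosing versus height 3 min after. IC50 from Hill-equation fit by nonlinear least squares.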

The target of test [7] is Mu-type opioid receptor (Cavia porcellus, UniProt P97266). The test can be described thus: Agonist activity at mu opioid receptor by inhibition of muscle contraction in electrically stimulated isolated guinea pig ileum. Type of test: functional, tissue-based. The gist of the method: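 Longitudinal muscle–myenteric plexus strips from male Hartley guinea pig ileum, 1 g tension, oxygenated Krebs at 37 °C, 15 min equilibration. Stimulated at 0.1 Hz, 0.4 ms, supramaximal voltage. Integrity checked with PL-017 (10 nM). Compound added until maximal inhibition. Inhibition taken as contraction height 1 min before versus 3 min after dosing. IC50 from Hill-equation fit.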

Test [8] deals with T1, Cholecystokinin receptor (Homo sapiens). The experiment in a line: Agonist activity at CCK receptor of guinea pig ileum at 300 nM. The format is functional, tissue-based. The following applies: Cavia porcellus, target entry is the homologue from another species. The method in brief:
as §2

The target is the same in test [9]. The experiment in a line: Antagonist activity at CCK receptor by inhibition of CCK8-induced muscle contraction in unstimulated GPI/LMMP at 1 uM. Type of test: functional. The following applies: Cavia porcellus, filed as partial agonist, target entry is the homologue from another species.

Chain of Mu-type opioid receptor (Rattus norvegicus) (P33535 whole entry): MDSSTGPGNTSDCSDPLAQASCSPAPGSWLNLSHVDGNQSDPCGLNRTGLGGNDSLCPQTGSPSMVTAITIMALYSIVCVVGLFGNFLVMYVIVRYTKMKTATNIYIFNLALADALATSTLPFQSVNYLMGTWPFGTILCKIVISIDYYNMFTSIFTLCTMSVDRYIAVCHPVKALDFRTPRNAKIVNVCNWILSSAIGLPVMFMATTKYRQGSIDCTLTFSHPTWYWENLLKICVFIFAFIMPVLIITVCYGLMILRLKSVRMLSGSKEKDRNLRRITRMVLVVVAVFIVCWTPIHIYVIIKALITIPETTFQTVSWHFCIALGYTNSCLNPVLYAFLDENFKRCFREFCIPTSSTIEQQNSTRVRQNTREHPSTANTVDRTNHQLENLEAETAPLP
Chain of Delta-type opioid receptor (Homo sapiens, UniProt P41143) (P41143 whole entry): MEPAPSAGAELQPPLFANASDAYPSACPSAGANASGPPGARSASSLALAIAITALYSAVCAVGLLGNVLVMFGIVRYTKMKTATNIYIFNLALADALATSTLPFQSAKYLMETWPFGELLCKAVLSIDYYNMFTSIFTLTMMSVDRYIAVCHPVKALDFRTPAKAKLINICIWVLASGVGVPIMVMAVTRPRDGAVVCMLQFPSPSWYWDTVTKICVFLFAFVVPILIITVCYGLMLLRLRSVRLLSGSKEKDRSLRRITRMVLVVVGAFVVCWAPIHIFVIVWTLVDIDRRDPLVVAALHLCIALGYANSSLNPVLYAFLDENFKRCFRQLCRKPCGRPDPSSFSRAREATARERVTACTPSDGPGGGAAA
T1 sequence (P32238 whole entry, looked up): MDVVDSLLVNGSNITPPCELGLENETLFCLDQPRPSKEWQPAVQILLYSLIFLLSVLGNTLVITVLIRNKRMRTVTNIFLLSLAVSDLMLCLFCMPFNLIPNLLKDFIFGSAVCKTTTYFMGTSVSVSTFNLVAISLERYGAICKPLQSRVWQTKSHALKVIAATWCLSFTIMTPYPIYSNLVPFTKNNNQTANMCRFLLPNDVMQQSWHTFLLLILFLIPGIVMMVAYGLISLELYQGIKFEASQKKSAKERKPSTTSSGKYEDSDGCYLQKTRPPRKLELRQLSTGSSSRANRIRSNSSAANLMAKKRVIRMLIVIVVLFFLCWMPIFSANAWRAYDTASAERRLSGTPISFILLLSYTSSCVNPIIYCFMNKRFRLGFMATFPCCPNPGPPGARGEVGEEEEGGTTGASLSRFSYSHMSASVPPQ
T1 sequence (P32239 whole entry, looked up): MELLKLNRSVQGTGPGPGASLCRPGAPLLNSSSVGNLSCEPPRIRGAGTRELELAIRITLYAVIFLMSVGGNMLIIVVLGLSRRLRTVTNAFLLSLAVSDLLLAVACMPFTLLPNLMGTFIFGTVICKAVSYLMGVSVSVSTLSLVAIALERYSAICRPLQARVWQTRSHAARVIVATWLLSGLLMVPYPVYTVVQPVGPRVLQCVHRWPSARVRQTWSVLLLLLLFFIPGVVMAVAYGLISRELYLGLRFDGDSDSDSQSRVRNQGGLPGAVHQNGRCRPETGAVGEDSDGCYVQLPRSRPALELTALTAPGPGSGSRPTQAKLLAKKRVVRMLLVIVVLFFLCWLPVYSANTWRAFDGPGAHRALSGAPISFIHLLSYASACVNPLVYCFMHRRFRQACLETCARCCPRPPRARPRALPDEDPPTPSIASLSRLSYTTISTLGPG
Chain of Mu-type opioid receptor (P97266 whole entry): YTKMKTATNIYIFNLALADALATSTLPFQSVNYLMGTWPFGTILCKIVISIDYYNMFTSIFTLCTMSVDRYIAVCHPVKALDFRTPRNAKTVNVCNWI
Chain of Delta-type opioid receptor (Mus musculus, UniProt P32300) (P32300 whole entry): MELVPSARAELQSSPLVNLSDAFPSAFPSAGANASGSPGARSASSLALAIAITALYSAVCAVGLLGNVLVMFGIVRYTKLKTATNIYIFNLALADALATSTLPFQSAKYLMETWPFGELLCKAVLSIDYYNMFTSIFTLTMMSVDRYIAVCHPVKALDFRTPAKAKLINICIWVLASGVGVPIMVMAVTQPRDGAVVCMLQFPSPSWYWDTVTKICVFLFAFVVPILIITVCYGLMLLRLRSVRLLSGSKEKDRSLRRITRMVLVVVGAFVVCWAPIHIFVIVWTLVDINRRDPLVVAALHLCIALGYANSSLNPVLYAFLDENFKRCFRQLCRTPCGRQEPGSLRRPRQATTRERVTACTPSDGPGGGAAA

Regarding `CCCC[C@H](NC(=O)[C@H](CC(=O)O)NC(=O)[C@H](Cc1ccccc1)NN[C@@H](Cc1ccccc1)C(=O)NCC(=O)N[C@H](C)C(=O)N[C@@H](Cc1ccc(O)cc1)C(=O)O)C(=O)N[C@H](Cc1cn(C(=O)OC23CC4CC(CC(C4)C2)C3)c2ccccc12)C(=O)O`, the Emax (in general, the maximal effect, on the per cent scale that the assay sets) was 25% in test [1] and 103% in [2]. Also, the Activity in test [3] is 0%. Further, the Ke in test [4] is 44 nM. In test [5], the Selectivity ratio is 430.
With `CCCC[C@H](NC(=O)[C@H](CC(=O)O)NC(=O)[C@H](Cc1ccccc1)NN[C@@H](Cc1ccccc1)C(=O)NCC(=O)N[C@H](C)C(=O)N[C@@H](Cc1ccc(O)cc1)C(=O)O)C(=O)N[C@H](Cc1cn(C(=O)OC(C)(C)C)c2ccccc12)C(=O)O`, the values for the Emax in test [1] and in [2] were 100% and 170%, respectively. In [3], this compound registered an Activity of 0%. In addition, in test [4], the Ke came to 6.5 nM.
The like results for `CCCC[C@H](NC(=O)[C@H](CC(=O)O)NC(=O)[C@H](Cc1ccccc1)NN[C@@H](Cc1ccccc1)C(=O)NCC(=O)N[C@H](C)C(=O)N[C@@H](Cc1ccc(O)cc1)C(=O)O)C(=O)N[C@@H](Cc1cn(C(=O)OC(C)(C)C)c2ccccc12)C(=O)O` were, in that order, 54%, 83%, 0% and 14 nM.
Turning to `CCCC[C@@H](C(=O)N[C@@H](CC(=O)O)C(=O)N[C@@H](Cc1ccccc1)C(N)=O)N(C)C(=O)[C@H](Cc1c[nH]c2ccccc12)NC(=O)CNC(=O)[C@@H](Cc1ccccc1)NC(=O)[C@H](Cc1ccc(O)cc1)NC(=O)[C@@H](N)CC(=O)O`, the IC50 (commonly the concentration needed to halve the response being measured) came out at 0.029 µM in test [6] and 0.22 µM in test [7]. This compound had a Ke in test [4] of 66 nM. Further, in test [8], the Activity is 0%.
`CCCC[C@@H](C(=O)N[C@@H](Cc1cn(C(C)=O)c2ccccc12)C(=O)O)N(C(=O)Nc1ccccc1Cl)C(=O)[C@H](CC(=O)O)NC(=O)[C@H](Cc1ccccc1)N(C)N[C@@H](Cc1ccccc1)C(=O)NCC(=O)N[C@H](C)C(=O)N[C@@H](Cc1ccc(O)cc1)C(=O)O`: the results for the Emax in test [1] and in [2] were 81% and 33%, respectively. The compound further showed an Activity in [3] of 0%. Further, in [4], the Ke turned out to be 150 nM.
For the compound `CCCC[C@@H](C(=O)N[C@H](Cc1cn(C(=O)OC(C)(C)C)c2ccccc12)C(=O)O)N(C)C(=O)[C@H](CC(=O)O)NC(=O)[C@H](Cc1ccccc1)NN[C@@H](Cc1ccccc1)C(=O)NCC(=O)N[C@H](C)C(=O)N[C@@H](Cc1ccc(O)cc1)C(=O)O`, the maximal effect (Emax) in test [1] was determined as 120%; in test [2] it was 130%. This compound also showed an Activity in test [3] of 5%. Further, the Ke result in test [9] was “Partial agonist”.
